High-throughput results as filed in PubChem BioAssay.
A selection: hits, their analogues and other compounds. The true share with any hit is near 2.4%.
ANO1 block: mouse TMEM16A channel inhibition, primary screen; Q8BHY3; actives 1.2% (n = 310,000); HEK293 TMEM16A/YFP iodide influx fluorescence, ionomycin; normalized B-score (activity score, 25-100; higher = stronger inhibition) at 10 µM;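 active = ratio plate-corrected score three or more library SD toward inhibition, starting fluorescence score within five deviations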;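 also: score derived from kinetic fluorescence span divided by baseline fluorescence per well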
Apaf1 inhib: inhibitors of human Apaf-1 apoptosome | O14727 | reconstituted apoptosome caspase-3 activity, DEVD-Rh110 fluorescence | inhibition, % at 20 µM | actives 0.71% (n = 330,000) | AID 489030; active = inhibition of at least 40% at 20 µM;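 also: plate controls were DMSO wells for no effect and DEVD-CHO caspase inhibitor wells for full effect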
Target sequence (O14727 whole entry, looked up): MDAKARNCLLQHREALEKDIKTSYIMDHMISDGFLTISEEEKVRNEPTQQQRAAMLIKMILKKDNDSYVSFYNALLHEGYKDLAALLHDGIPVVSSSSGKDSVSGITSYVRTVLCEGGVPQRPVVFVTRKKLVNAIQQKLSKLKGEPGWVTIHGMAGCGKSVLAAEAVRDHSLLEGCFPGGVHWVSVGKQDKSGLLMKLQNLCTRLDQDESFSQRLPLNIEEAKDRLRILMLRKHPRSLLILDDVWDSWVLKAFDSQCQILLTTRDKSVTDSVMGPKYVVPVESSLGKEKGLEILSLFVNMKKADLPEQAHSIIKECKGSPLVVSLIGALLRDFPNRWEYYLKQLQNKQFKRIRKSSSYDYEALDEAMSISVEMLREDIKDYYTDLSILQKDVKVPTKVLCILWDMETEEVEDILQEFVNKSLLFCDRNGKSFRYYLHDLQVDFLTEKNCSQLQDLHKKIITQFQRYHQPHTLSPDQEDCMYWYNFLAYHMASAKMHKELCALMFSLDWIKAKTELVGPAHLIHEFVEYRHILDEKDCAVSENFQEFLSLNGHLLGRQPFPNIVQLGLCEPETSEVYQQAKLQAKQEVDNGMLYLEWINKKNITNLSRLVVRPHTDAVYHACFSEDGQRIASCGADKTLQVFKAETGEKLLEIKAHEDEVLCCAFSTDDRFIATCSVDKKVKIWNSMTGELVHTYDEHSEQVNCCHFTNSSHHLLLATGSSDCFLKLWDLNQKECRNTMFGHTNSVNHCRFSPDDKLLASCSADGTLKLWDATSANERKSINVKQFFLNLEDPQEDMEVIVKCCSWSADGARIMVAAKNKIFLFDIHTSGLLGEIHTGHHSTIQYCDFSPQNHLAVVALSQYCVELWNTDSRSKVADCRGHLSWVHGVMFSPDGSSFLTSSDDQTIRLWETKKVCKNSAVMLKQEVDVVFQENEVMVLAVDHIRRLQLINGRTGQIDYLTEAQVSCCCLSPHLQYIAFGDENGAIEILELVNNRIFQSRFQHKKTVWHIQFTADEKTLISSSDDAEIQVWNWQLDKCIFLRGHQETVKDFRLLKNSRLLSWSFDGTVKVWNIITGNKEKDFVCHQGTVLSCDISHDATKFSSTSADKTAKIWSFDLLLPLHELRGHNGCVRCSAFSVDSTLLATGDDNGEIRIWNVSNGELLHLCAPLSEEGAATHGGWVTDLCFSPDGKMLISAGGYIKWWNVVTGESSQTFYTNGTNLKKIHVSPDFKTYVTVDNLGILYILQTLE
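detection = Rh110 fluorescence intensity | test system = biochemical Apaf-1 apoptosome reconstitution | also added = cytochrome c and DEVD-Rh110 substrate | schedule = 30 min plus 50 min, RT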
ANO1 activ: activates or potentiates the mouse TMEM16A chloride channel | actives 0.3% (n = 340,000) | HEK293 TMEM16A/YFP-H148Q/I152L, iodide quench fluorescence; active compounds read low | B-score at 10 µM | Q8BHY3;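 active = fluorescence-ratio B-score plate-corrected deviation score at least 3 library SD below zero, with starting fluorescence score within 5 deviations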;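 also: channel opened by trigger with iodide after compound preincubation; score built on the fluorescence ratio of max minus min over baseline; more negative score means more quench and so TMEM16A activation or potentiation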
DNA FID counter: counter-screen for HCV NS3 helicase inhibitors: DNA intercalator displacement; DNA fluorescent intercalator displacement, fluorescence; inhibition, % at 7.9 µM; actives 0.17% (n = 290,000); in the data active = inhibition above about 37%;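 also: 0% = vehicle and 100% = reference compound; higher means more ethidium bromide displaced from hairpin DNA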
UBC13 inh: human UBC13 polyubiquitination inhibition. UBC13 polyubiquitin chain formation, TR-FRET. inhibition, % at 20 µM. actives 0.47% (n = 330,000); in the data active = inhibition above about 45%, passing the limit was not always enough
Casp3 counter: counter-screen for UBC13 inhibitors: human caspase-3 inhibition. actives 4% (n = 1,400). Recombinant caspase-3, Caspase-Glo 3/7 luminescence, 60 min. inhibition, % at 20 µM. shares compounds with UBC13 inh;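 active = mean inhibition across replicates above about 26%, limit read from the data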;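 also: plate controls were DMSO with caspase-3 for no effect and DMSO wells lacking enzyme for full effect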
UBC13 conf: human UBC13 polyubiquitin inhibition, confirmed; shares compounds with UBC13 inh; UBC13 polyubiquitination, TR-FRET, biochemical; inhibition, % at 10 µM; actives 68% (n = 1,400); in the data active = inhibition above about 45%
Starred values were filed as active, the others as inactive; i = inactive; u = inconclusive; x = no result given.

SMILES	ANO1 block	Apaf1 inhib	ANO1 activ	DNA FID counter	UBC13 inh	Casp3 counter	UBC13 conf
CCOC(=O)c1cc(-c2ccc(OC)cc2)nc2c1c(C)nn2CCC#N	i	18	i	-19	53*	0	u
O=C(NCC1CCCCC1)C1(CC2CC(c3cccc(Br)c3)=NO2)CCNCC1 (configuration not stated)	i	23	i	23	51*	5	52*
O=C(COc1ccc(Cl)cc1)NNC(=O)c1ccccn1	i	11	i	2	71*	-2	97*
O=[N+]([O-])c1ccc(Oc2ccc(S(=O)(=O)N3CCOCC3)cc2)cc1	i	10	i	-14	3	x	x
CNCc1cc(Br)c(OCC(=O)Nc2ccccc2OC)c(OC)c1	i	1	i	19	65*	3	103*
O=C(Nc1ccccn1)C1CCCN1S(=O)(=O)c1ccc(Cl)cc1 (configuration not stated)	i	0	i	-10	-17	x	x
COc1ccc(-c2nc(SCc3ccccc3)n(S(C)(=O)=O)n2)cc1	i	8	i	-2	-6	x	x
C/C(=N\NC(=O)CSCc1ccc([N+](=O)[O-])cc1)c1ccccc1	i	5	i	0	91*	3	109*
Clc1ccc2c(c1)CNc1c(ncnc1N1CCOCC1)O2	i	-9	i	-10	50*	-2	41
NCCNc1ccc(C(=O)N2c3ccccc3Sc3ccccc32)cc1[N+](=O)[O-]	i	29	i	32	65*	-2	111*
CCCCc1nc(N2CCOCC2)c(C#N)c2c1CCCC2	i	11	i	1	27	x	x
CCc1cccc2c1NC(=O)C2(O)CC(=O)c1cccs1 (configuration not stated)	i	0	i	-4	1	x	x
Cc1ccccc1-n1c(-c2ccc(Cl)cc2)cnc1SCC(=O)NC1CCS(=O)(=O)C1 (configuration not stated)	i	16	i	-25	4	x	x
Cc1ccc2nc(N(CCCN(C)C)C(=O)c3sc4ccccc4c3Cl)sc2c1	i	3	i	1	49*	-4	64*
O=C(Nc1ccncc1)C1CCN(S(=O)(=O)c2cccc(C(F)(F)F)c2)CC1	x	39	i	x	54*	1	32
COc1ccc(C)cc1S(=O)(=O)Nc1ccc2c(c1)OCO2	i	6	i	-4	5	x	x
O=C(Nc1cccc2nsnc12)c1ccc(-c2cccc(Cl)c2)o1	i	40	i	-23	49*	32*	8
O=C(CCCCCN1C(=O)c2cccc3cccc(c23)C1=O)NCc1cccnc1	i	-6	i	-14	76*	-3	58*
CCOc1ccc(N(C(=O)c2snc(C(N)=O)c2N)C(C(=O)NCC2CCCO2)c2ccc(C)o2)cc1 (configuration not stated)	x	4	i	-33	74*	0	82*
COc1ccc(N(C(=O)c2snc(C(N)=O)c2N)C(C(=O)NC2CCCC2)c2ccco2)cc1 (configuration not stated)	i	13	i	-37	82*	0	90*
Cc1c(S(=O)(=O)Nc2ccc(Oc3ccccc3)cc2)c(=O)n(C)c(=O)n1C	i	4	i	-29	-2	x	x
CCOc1ccc(C2CC(=O)NC(SC)=C2C#N)cc1 (configuration not stated)	i	1	i	2	6	x	x
COc1ccccc1NC(=O)COC(=O)C12CC3CC(CC(Br)(C3)C1)C2	x	12	i	x	50*	-3	44
Cc1[nH][nH]c(=O)c1C(c1ccc(-c2ccc(Cl)c(C(=O)O)c2)o1)c1c(C)[nH][nH]c1=O	x	x	i	-1	x	x	x
NC(=S)N=Nc1c(O)n(Cc2ccc(F)cc2)c2ccccc12	i	5	i	8	73*	-1	75*
SMILES	ANO1 block	Apaf1 inhib	ANO1 activ	DNA FID counter	UBC13 inh	Casp3 counter	UBC13 conf
CCOc1ccc(NC(=O)NNC(=O)c2ccc3ccccc3c2O)cc1	i	13	i	-8	49*	-2	16
O=C(NCc1cccnc1)C(=O)NCC(c1ccco1)N1CCN(c2ccc(F)cc2)CC1 (configuration not stated)	i	-7	i	-24	3	x	x
O=C(CCNC(=O)c1ccc([N+](=O)[O-])cc1)Oc1ccc(F)c(F)c1	x	18	i	x	-11	x	x
CSc1nc2nc(C)c(C/C=C/c3ccccc3)c(=O)n2[nH]1	i	8	i	-5	1	x	x
CCCOc1ccc(/C=N/NC(=O)CSCc2ccc([N+](=O)[O-])cc2)cc1OCC	i	13	i	-7	90*	-4	93*
NC1=NC[C@H](Cc2ccc(O)cc2)N1CCc1cc(C(F)(F)F)cc(C(F)(F)F)c1	i	28	i	x	52*	-6	33
CC(C)n1c(NCc2cc(Cl)ccc2O)nc2ccccc21	i	15	i	6	67*	0	54*
O=C(NC(Cc1ccccc1)C(=O)N1CCN(S(=O)(=O)c2ccccc2F)CC1)c1ccccc1 (configuration not stated)	x	-1	i	x	6	x	x
O=C(C[n+]1cc(-c2ccc(Cl)c(Cl)c2)n2c1CCC2)N1c2ccccc2Sc2ccccc21	i	26	i	12	45*	-4	39
COc1cc(CN2CCc3ccc(NC(=O)CCc4ccccc4OC)cc3C2)ccc1O	i	21	i	13	-4	x	x
CCCn1c(N)c(N(CCOC)C(=O)c2cccc(S(=O)(=O)N3CCCc4ccccc43)c2)c(=O)[nH]c1=O	i	4	i	x	-10	x	x
CC(C)c1ccc(/C=N/NC(=O)C(=O)NCCCN2CCOCC2)cc1	i	3	i	6	-10	x	x
c1ccc(-c2nnc3nc(N4CCCCC4)nc(N4CCCCC4)n23)cc1	x	x	i	x	x	x	x
Cc1ccc(NS(=O)(=O)c2cc(C(=O)N3CCCC3)ccc2C)cc1C	i	7	i	-27	8	x	x
CCC(C)[C@H](N)c1cn([C@@H](Cc2cc3ccccc3[nH]2)C(=O)N2CCNCC2)nn1 (some centres not stated)	i	-11	i	20	94*	-5	81*
O=C(O)c1cc2c([nH]c1=O)CCCC2	i	8	i	-2	4	x	x
CCC1CCCCN1CCCNC(=O)C1CCN(c2ncnc3c2nc2n3CCCCC2)CC1 (configuration not stated)	i	9	i	3	53*	-4	63*
